Screening data (PubChem BioAssay)
This is a sample that favours compounds with a hit; in the whole collection about 0.99% have one here.
Rce1 inh: yeast Ras-converting enzyme inhibition; calls only; yeast membranes, quenched prenylated peptide cleavage fluorescence; Q03530; 290,000 tested, 0.27% active;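 active = fall in fluorescence gain of 50% or more versus controls, with final raw signal at or below 3038400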;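 also: plate controls were neutral control wells for no effect and wells lacking membranes for full effect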
STK33 kinase inh: inhibitors of human STK33 kinase | purified STK33, MBP phosphorylation, ADP-Glo luminescence | inhibition, % at 10 µM | 320,000 tested, 0.073% active;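 active = inhibition at or above 25%, using the most active replicate where run in duplicate; inactive = inhibition below 25%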
Target sequence (Q9BYT3 whole entry, looked up): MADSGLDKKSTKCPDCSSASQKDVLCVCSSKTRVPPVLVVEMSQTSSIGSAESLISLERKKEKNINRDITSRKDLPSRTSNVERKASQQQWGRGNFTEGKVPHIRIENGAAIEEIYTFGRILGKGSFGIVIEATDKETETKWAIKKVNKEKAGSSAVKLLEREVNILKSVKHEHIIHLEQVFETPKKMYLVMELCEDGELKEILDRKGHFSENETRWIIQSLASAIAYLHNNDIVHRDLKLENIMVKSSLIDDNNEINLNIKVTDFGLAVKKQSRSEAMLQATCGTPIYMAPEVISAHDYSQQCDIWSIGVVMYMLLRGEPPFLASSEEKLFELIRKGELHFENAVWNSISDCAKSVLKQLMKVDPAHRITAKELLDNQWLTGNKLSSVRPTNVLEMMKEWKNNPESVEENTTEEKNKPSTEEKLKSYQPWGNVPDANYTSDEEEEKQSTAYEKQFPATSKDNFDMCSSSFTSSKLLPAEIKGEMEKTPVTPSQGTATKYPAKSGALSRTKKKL
AI-2 QS modul: modulators of Vibrio harveyi AI-2 quorum sensing system; 300,000 tested, 0.4% active; activity change, % at 7.5 µM; Vibrio harveyi JMH597 AI-2 luminescence/OD600 ratio, 9 h; active compounds read low; strain lacks LuxN and CqsS sensors; 0 = neutral-control median; AID 2094; in the data active = activity change below about -75%, passing the limit was not always enough;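 also: luminescence divided by OD600 gain over 9 h not by final OD600 alone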
GSK3B inh: inhibitors of human GSK3beta kinase; GST-GSK3beta kinase, ADP-Glo luminescence, 60 min; active compounds read low; activity score (negative = inhibition), % at 10 µM; AID 2097; 300,000 tested, 0.038% active; P49841;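 active = more than half of replicate wells score below -50%, meaning over 50% inhibition versus plate controls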;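 also: 0% = median DMSO wells and -100% = median GW8510 positive control wells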
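test system = GST-tagged human GSK3beta kinase, cell-free | reagent = 25 µM ATP with peptide substrate | dosing = one dose of 10 µM per compound | schedule = 60 min reaction, RT | detection = luminescent ADP-Glo measurement of ADP formed | control set = DMSO neutral wells and GW8510 at 20 µM as positive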
GSK3A inh: human GSK-3 alpha kinase inhibition. P49840. ADP-Glo luminescence, 60 min. inhibition, % at 10 µM. 320,000 tested, 0.1% active;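 active = more than half of replicates show inhibition above 20%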;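 also: GST-tagged GSK-3 alpha with peptide substrate and 25 µM ATP; 0% = DMSO neutral wells and 100% = GW8510 positive control wells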
Dyrk1A ADPGlo: inhibitors of rat Dyrk1A kinase; ADP-Glo luminescence, NFATc1 peptide; inhibition, % at 12.5 µM; 310,000 tested, 0.43% active; in the data active = inhibition above about 50%;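 also: plate controls were vehicle with enzyme for no effect and no enzyme for full effect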
JMH597 growth: retest: inhibitors of Vibrio harveyi JMH597 growth. shares compounds with AI-2 QS modul. OD600 absorbance, 9 h; lacks LuxN and CqsS sensors. 750 tested, 1% active. AID 2726. growth inhibition, % at 7.5 µM;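 active = every replicate shows growth inhibition above 50%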
BB721 lum counter: retest counter-screen: lowers luminescence of constitutive-QS Vibrio harveyi BB721; shares compounds with AI-2 QS modul; 9 h; inhibition, % at 7.5 µM; 750 tested, 95% active; AID 2727;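 active = inhibition above about 80% in every replicate, not just on average, limit read from the data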
BB721 growth rt: retest Vibrio harveyi BB721 growth inhibition | shares compounds with AI-2 QS modul | OD600 absorbance, 9 h | growth inhibition, % at 7.5 µM | 750 tested, 3% active;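 active = every replicate shows growth inhibition above 50%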
AI-2 QS JMH597: Vibrio harveyi AI-2 signaling luminescence modulation – JMH597 strain, confirmation. inhibition, % at 7.5 µM. 750 tested, 97% active. shares compounds with AI-2 QS modul. AID 2736. Vibrio harveyi JMH597 AI-2 quorum sensing luminescence, 9 h; luxN and CqsS knockout, AI-2 only;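 active = every replicate shows more than 75% inhibition of signal versus neutral control wells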
An asterisk follows results filed as active.

Results for O=C1CC(SCCO)C(=O)N1c1ccc(Oc2ccccc2)cc1 (stereo not drawn) ?
Rce1 inh: inactive; STK33 kinase inh: -2; AI-2 QS modul: -83*; GSK3B inh: 1; GSK3A inh: -5; JMH597 growth: 5; BB721 lum counter: 91*; BB721 growth rt: 13; AI-2 QS JMH597: 92*

How did Cc1ccc(CNC(=O)C2CCN(S(=O)(=O)c3cccc4nonc34)CC2)cc1 do in these assays?
Rce1 inh: inactive; STK33 kinase inh: -1; AI-2 QS modul: 20; GSK3B inh: 5; GSK3A inh: -2; Dyrk1A ADPGlo: -3

Results for Brc1ccc2[nH]c3c(c2c1)CCC3 ?
Rce1 inh: inactive; STK33 kinase inh: 1; AI-2 QS modul: 13; GSK3B inh: -2; GSK3A inh: -2

What do the screens show for `CC(C)=CC(=O)Nc1ccc(OCc2ccccc2)cc1`?
Rce1 inh: inactive; STK33 kinase inh: 0; AI-2 QS modul: -83*; GSK3B inh: -2; GSK3A inh: 1; Dyrk1A ADPGlo: -6; JMH597 growth: -16; BB721 lum counter: 94*; BB721 growth rt: -5; AI-2 QS JMH597: 96*

What do the screens show for `Cc1cc(C)cc(C(=O)NC(CC(N)=O)c2ccc(NC3CCCC3)c([N+](=O)[O-])c2)c1` (stereo not drawn)?
Rce1 inh: inactive; STK33 kinase inh: 0; AI-2 QS modul: 11; GSK3B inh: 4; GSK3A inh: -2; Dyrk1A ADPGlo: -10

Results for CCOc1ccc(S(=O)(=O)N2CCCC(C(=O)NC3CC3)C2)cc1Cl (stereo not drawn) ?
Rce1 inh: inactive; STK33 kinase inh: -1; AI-2 QS modul: -5; GSK3B inh: 4; GSK3A inh: 0; Dyrk1A ADPGlo: 10

What do the screens show for `Cc1cccc(Oc2coc3cc(O)ccc3c2=O)c1`?
Rce1 inh: inactive; STK33 kinase inh: -1; AI-2 QS modul: -87*; GSK3B inh: -1; GSK3A inh: 3; Dyrk1A ADPGlo: 2; JMH597 growth: 26; BB721 lum counter: 98*; BB721 growth rt: 44; AI-2 QS JMH597: 98*

How did Cc1ccc(Cn2ncc(Cl)c(Cl)c2=O)cc1 do in these assays?
Rce1 inh: inactive; STK33 kinase inh: -1; AI-2 QS modul: 12; GSK3B inh: 0; GSK3A inh: -2; Dyrk1A ADPGlo: -7

Results for COc1cccc(NC(=O)Cn2nnc(-c3ccccc3N)n2)c1 ?
Rce1 inh: inactive; STK33 kinase inh: 1; AI-2 QS modul: -81*; GSK3B inh: -2; GSK3A inh: -3; Dyrk1A ADPGlo: -3; JMH597 growth: 18; BB721 lum counter: 97*; BB721 growth rt: 34; AI-2 QS JMH597: 97*

Results for CC(C)(C)c1ccc(OCC(O)CN2CCc3ccccc3C2)cc1 (stereo not drawn) ?
STK33 kinase inh: -3; AI-2 QS modul: -82*; GSK3B inh: 2; GSK3A inh: -2; JMH597 growth: 16; BB721 lum counter: 81*; BB721 growth rt: 1; AI-2 QS JMH597: 88*

How did c1ccc(CNc2nc(-c3cccnc3)cs2)cc1 do in these assays?
Rce1 inh: inactive; STK33 kinase inh: 1; AI-2 QS modul: -83*; GSK3B inh: 1; GSK3A inh: 3; Dyrk1A ADPGlo: 4; JMH597 growth: 22; BB721 lum counter: 94*; BB721 growth rt: 12; AI-2 QS JMH597: 97*

Results for CCN(CC)CCCNC(=O)c1ccc2c(SCC(=O)O)c3c(nc2c1)CCC3 ?
Rce1 inh: inactive; STK33 kinase inh: -1; AI-2 QS modul: 31; GSK3B inh: -25; GSK3A inh: -1

Results for CCOc1ccc2nc(SCC(=O)Nc3ccc4[nH]c(=O)[nH]c4c3)[nH]c2c1 ?
Rce1 inh: inactive; STK33 kinase inh: 1; AI-2 QS modul: 7; GSK3B inh: -1; GSK3A inh: 2; Dyrk1A ADPGlo: -1

Results for COc1cccc(NC(=O)Cc2ccc3ccccc3c2)c1 ?
Rce1 inh: inactive; STK33 kinase inh: -12; AI-2 QS modul: -84*; GSK3B inh: -5; GSK3A inh: -2; JMH597 growth: 22; BB721 lum counter: 89*; BB721 growth rt: 14; AI-2 QS JMH597: 92*

What do the screens show for `CN1CCCN(Cc2ccccc2Br)CC1`?
STK33 kinase inh: 0; GSK3A inh: -2; Dyrk1A ADPGlo: 8

What do the screens show for `Cc1cc(C)n(-c2ccc(NC(=O)C3CCCCN3Cc3cccc4c3OCO4)cc2)n1` (stereo not drawn)?
Rce1 inh: inactive; AI-2 QS modul: 14; GSK3B inh: -4; Dyrk1A ADPGlo: 1

How did Cc1ccccc1C(=O)O/N=C(\N)Cc1cccs1 do in these assays?
Rce1 inh: inactive; STK33 kinase inh: 0; AI-2 QS modul: -87*; GSK3B inh: 2; GSK3A inh: 2; Dyrk1A ADPGlo: 3; JMH597 growth: -7; BB721 lum counter: 95*; BB721 growth rt: -8; AI-2 QS JMH597: 96*

Results for COc1ccccc1/C=C\C=N\n1c(C2CCCCC2)n[nH]c1=S ?
Rce1 inh: inactive; STK33 kinase inh: 0; AI-2 QS modul: inconclusive; GSK3B inh: 4; GSK3A inh: -1; Dyrk1A ADPGlo: -4; JMH597 growth: 24; BB721 lum counter: 94*; BB721 growth rt: 24; AI-2 QS JMH597: 97*

How did Cc1ccccc1NC(=O)c1ccc([N+](=O)[O-])o1 do in these assays?
Rce1 inh: inactive; STK33 kinase inh: -1; AI-2 QS modul: inconclusive; GSK3B inh: -1; GSK3A inh: 1; Dyrk1A ADPGlo: -2

Results for COc1ccc(C(=O)O/N=C(\N)c2ccc(Br)cc2)cc1 ?
Rce1 inh: inactive; STK33 kinase inh: 2; AI-2 QS modul: 20; GSK3B inh: 0; GSK3A inh: -3; Dyrk1A ADPGlo: 7

Results for COc1cc(/C=N/NC(=O)Cn2cnc3ccccc3c2=O)ccc1O ?
Rce1 inh: inactive; STK33 kinase inh: 1; AI-2 QS modul: -89*; GSK3B inh: -3; GSK3A inh: -3; Dyrk1A ADPGlo: 0; JMH597 growth: -7; BB721 lum counter: 95*; BB721 growth rt: -17; AI-2 QS JMH597: 97*

What do the screens show for `Cc1ccc(O)c(CNc2cnc3ccccc3c2)c1`?
Rce1 inh: active; STK33 kinase inh: 0; AI-2 QS modul: -97*; GSK3B inh: 1; GSK3A inh: 0; Dyrk1A ADPGlo: 19; JMH597 growth: -25; BB721 lum counter: 99*; BB721 growth rt: -22; AI-2 QS JMH597: 99*

What do the screens show for `O=C(CCl)NN1C(=O)NC(c2ccccc2)(c2ccccc2)C1=O`?
Rce1 inh: inactive; STK33 kinase inh: -1; AI-2 QS modul: -95*; GSK3B inh: 1; GSK3A inh: -3; Dyrk1A ADPGlo: 1; JMH597 growth: 25; BB721 lum counter: 98*; BB721 growth rt: -226; AI-2 QS JMH597: 98*
